Experimental data as given in ChEMBL document CHEMBL4825692, “Benzofuranyl-2-imidazoles as imidazoline I2 receptor ligands for Alzheimer's disease” (Eur J Med Chem, 2021).
Active and inactive are the calls of the source. The rule behind the calls is not given here.

What was measured:
[1] = Stability in human plasma assessed as compound remaining after1 hrs; format: ADME, cell-free; conditions: read-out: Stabilty
How it was run: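 Pooled human plasma from healthy donors, sampled at 0, 1, 2 and 6 h, reported as percentage of parent remaining.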

CAPAN-1 = test: Cytotoxicity against human CAPAN-1 cells at 100 uM by real time IncuCyte proliferation assay; format: cell-based; conditions: capan-1, 100 µM
How it was run: (§1)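 Adherent lines (LN-229, Capan-1, HCT-116, NCI-H460) seeded at 500–1500 cells/well and treated after overnight attachment. Suspension lines (HL-60, K-562, Z-138, DND-41) seeded at 2500–5500 cells/well directly with compound. Highest concentration 100 μM; proliferation tracked by real-time IncuCyte imaging over 72 h at 37 °C.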

[2] = Displacement of [3H]clonidine from imidazoline I1 receptor low affinity site in human hypothalamic membranes measured after 30 mins by liquid scintillation counting spectrometry; format: cell membranes, Hypothalamus, Membrane
[3] = Hypothermic effect in CD-1 mouse assessed as reduction in body temperature at 50 mg/kg, ip measured up to 3 hrs by rectal thermometric method; format: ADME, organism-based; conditions: in vivo
How it was run: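 Adult male and female CD-1 mice (n = 5 per group) given single i.p. doses (1, 5, 10, 20, 30, 50 mg/kg) or saline vehicle 2 ml/kg. Rectal temperature read with a digital probe before dosing and 1, 2 and 3 h after; change from basal value analysed by repeated measures ANOVA with Sidak's test.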

Mus musculus [4] = test: Antialzheimer activity in 5xFAD transgenic Alzheimer disease mouse model assessed as increase in SOD1 expression at 1 mg/kg/day by Western blot analysis
hERG (KCNH2) = hERG (KCNH2) (Homo sapiens, UniProt Q12809); test: Inhibition of human ERG at 10 uM
Sequence of hERG (KCNH2) (Q12809 whole entry): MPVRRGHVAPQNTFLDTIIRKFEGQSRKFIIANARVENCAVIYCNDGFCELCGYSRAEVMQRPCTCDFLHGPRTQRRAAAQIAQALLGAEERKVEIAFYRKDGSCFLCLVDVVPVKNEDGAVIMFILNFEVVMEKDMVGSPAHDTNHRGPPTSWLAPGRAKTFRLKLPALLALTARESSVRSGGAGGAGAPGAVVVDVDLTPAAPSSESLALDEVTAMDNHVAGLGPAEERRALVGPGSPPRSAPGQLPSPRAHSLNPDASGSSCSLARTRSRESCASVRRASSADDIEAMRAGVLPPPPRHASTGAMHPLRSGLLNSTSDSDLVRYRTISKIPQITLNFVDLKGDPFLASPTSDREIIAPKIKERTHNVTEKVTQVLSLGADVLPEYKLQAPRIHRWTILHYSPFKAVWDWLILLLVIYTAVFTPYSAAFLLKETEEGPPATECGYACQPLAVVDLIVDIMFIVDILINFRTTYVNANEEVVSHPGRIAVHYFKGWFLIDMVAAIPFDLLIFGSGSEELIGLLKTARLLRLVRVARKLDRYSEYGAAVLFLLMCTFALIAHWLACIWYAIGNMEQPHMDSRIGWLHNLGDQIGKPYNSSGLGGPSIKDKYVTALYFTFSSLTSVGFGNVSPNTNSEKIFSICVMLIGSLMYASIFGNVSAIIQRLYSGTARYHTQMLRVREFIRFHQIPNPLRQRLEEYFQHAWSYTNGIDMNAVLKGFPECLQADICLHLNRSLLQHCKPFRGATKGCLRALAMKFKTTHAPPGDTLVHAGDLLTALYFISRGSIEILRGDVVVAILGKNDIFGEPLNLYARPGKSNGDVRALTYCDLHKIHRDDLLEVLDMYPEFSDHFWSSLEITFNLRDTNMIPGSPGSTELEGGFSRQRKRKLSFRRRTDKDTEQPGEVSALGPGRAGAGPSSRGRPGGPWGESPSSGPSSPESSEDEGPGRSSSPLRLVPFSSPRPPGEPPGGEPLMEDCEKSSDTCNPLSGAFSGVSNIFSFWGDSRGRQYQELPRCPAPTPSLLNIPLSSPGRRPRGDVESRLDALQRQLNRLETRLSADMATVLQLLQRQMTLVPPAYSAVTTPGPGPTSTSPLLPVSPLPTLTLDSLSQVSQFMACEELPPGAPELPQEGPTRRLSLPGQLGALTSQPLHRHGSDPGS

Cytochrome P450 2C9 = Cytochrome P450 2C9 (Homo sapiens, UniProt P11712); test: Inhibition of CYP2C9 (unknown origin) at 10 uM; format: ADME
Sequence of Cytochrome P450 2C9 (P11712 whole entry): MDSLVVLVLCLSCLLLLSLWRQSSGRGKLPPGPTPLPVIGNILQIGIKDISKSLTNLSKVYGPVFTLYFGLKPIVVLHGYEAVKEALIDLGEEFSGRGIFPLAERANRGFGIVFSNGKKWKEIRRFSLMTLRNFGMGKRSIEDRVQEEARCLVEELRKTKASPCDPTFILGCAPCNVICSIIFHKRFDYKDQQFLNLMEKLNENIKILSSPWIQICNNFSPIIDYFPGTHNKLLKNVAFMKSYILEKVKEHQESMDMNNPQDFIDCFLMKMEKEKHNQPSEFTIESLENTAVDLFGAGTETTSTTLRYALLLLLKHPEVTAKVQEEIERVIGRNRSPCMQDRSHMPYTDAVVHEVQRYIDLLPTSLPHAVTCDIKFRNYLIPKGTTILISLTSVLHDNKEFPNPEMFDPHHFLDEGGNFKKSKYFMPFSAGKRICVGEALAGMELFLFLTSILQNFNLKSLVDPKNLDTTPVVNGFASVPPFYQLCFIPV
How it was run: (§2)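 Recombinant human CYP1A2, CYP2C9, CYP2C19, CYP2D6 and CYP3A4 (7-BFC or DBF as probe) were tested with probe substances and fluorescent detection, with test compound at 10 μM.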

[5] = Displacement of [3H]idazoxan from imidazoline I2 receptor high affinity site in rat brain cerebral cortex membrane measured after 30 mins by liquid scintillation counting spectrometry
[6] = Permeability of compound by PAMPA-BBB assay; format: ADME
[7] = Microsomal stability in human liver microsomes assessed as parent compound remaining after 60 mins; format: ADME, Microsome; conditions: read-out: Stabilty
How it was run: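 Human and mouse microsomes, incubation for 60 min, with percentage of parent compound remaining reported.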

Cytochrome P450 3A4 = Cytochrome P450 3A4 (Homo sapiens, UniProt P08684); test: Inhibition of CYP3A4 (unknown origin) using as 7-BFC as substrate at 10 uM; format: ADME; how it was run: as §2
Sequence of Cytochrome P450 3A4 (P08684 whole entry): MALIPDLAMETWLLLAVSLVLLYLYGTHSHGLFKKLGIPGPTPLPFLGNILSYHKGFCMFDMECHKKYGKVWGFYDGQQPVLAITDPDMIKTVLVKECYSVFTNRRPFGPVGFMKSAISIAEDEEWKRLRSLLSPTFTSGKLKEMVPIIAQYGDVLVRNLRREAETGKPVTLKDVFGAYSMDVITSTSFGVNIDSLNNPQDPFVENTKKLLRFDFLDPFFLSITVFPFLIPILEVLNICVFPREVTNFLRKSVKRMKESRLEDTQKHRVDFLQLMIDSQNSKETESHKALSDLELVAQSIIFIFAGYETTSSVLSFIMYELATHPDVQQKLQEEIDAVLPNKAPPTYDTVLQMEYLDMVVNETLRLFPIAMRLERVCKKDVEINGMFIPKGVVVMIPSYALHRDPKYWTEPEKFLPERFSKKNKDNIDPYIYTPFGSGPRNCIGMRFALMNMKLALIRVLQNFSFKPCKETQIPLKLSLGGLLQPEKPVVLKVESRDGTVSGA

[8] = Cmax in CD-1 mouse at 10 mg/kg, po measured after 24 hrs by HPLC/UV-VS analysis; format: ADME, organism-based; design: route oral, dose 10 mg/kg, time 24 hrs; conditions: in vivo
How it was run: (§3)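 Male CD1 mice; plasma concentration of drug at 15 min to 24 h after a single oral 10 mg/kg dose, measured by HPLC with UV at 290 nm (calibration 0,025-5 μg/mL, peak area ratio). Non-compartmental analysis of mean concentration–time curves: AUC by trapezoidal rule, Cmax read directly from the mean curve.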

[9] = Plasma protein binding in mouse assessed as unbound fraction; format: ADME, cell-free
[10] = Acute toxicity in albino mouse assessed as effect on body weight at 100 mg/kg, ip; format: organism-based; conditions: in vivo
Mus musculus [11] = species: Mus musculus; test: Displacement of [3H]2-BFI from imidazoline I2 receptor in Swiss mouse brain cerebral cortex membrane assessed as occupancy at high affinity site measured after 45 mins by liquid scintillation counting spectrometry
[12] = Solubility of the compound in 1% DMSO solution; format: physicochemical
HL-60 = test: Cytotoxicity against human HL-60 cells at 100 uM by real time IncuCyte proliferation assay; format: cell-based; conditions: hl-60, 100 µM; how it was run: as §1
[13] = Displacement of [3H]2-BFI from imidazoline I2 receptor high affinity site in post-mortem human brain frontal cortex membrane two site model measured after 45 mins by liquid scintillation counting spectrometry
[14] = Tmax in CD-1 mouse at 10 mg/kg, po measured after 24 hrs by HPLC/UV-VS analysis; format: ADME, organism-based; conditions: in vivo
How it was run: (§4)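 Male CD1 mice (40–50 g, n = 3–4 per group) received a single 10 mg/kg dose. Plasma was taken at 15, 30, 45 and 60 min and 2, 3, 4, 5, 8 and 24 h. Drug was measured by HPLC-UV at 290 nm against a calibration of 0,025-5 μg/mL. Non-compartmental analysis used the mean curve: t1/2β = ln2/β from least-squares terminal slope; Tmax read directly.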

[15] = Stability in mouse plasma assessed as compound remaining after 6 hrs; format: ADME, cell-free; conditions: read-out: Stabilty
Cytochrome P450 1A2 = target: T1, Cytochrome P450 1A2 (Homo sapiens, UniProt P05177); test: Inhibition of CYP1A2 (unknown origin) at 10 uM; format: ADME; how it was run: as §2
T1 sequence (P05177 whole entry): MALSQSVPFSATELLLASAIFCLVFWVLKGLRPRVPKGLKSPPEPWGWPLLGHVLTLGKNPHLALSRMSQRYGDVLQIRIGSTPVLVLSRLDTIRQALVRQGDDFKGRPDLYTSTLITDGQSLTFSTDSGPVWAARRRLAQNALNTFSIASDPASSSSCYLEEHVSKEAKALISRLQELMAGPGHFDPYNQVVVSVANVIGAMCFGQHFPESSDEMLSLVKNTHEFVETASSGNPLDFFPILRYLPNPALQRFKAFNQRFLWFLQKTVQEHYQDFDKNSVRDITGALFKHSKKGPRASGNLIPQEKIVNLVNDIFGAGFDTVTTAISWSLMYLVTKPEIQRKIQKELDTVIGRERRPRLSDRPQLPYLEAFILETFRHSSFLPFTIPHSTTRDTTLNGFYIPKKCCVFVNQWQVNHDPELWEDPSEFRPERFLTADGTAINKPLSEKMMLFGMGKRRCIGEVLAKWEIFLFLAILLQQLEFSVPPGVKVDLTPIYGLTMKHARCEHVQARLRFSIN

[16] = Cytotoxicity against human DND41 cells at 100 uM by real time IncuCyte proliferation assay; format: cell-based; conditions: dnd41, 100 µM; how it was run: as §1
[17] = Terminal half life in CD-1 mouse at 10 mg/kg, po measured after 24 hrs by HPLC/UV-VS analysis; format: ADME, organism-based; conditions: in vivo, read-out: beta t1/2 (converted); how it was run: as §4
[18] = Plasma protein binding in human assessed as unbound fraction; format: ADME, cell-free
[19] = AUC (0 to t) in CD-1 mouse at 10 mg/kg, po measured after 24 hrs by HPLC/UV-VS analysis; format: ADME, organism-based; design: route oral, time 24 hrs, dose 10 mg/kg; conditions: in vivo; how it was run: as §3

Cl.c1ccc2oc(-c3ncc[nH]3)cc2c1
remaining at 1 h [1]: 83%
Activity (CAPAN-1): Non-Toxic
Ki [2]: 250 µM
Activity [3]: Toxic
Activity (Mus musculus [4]): Active
inhibition at 10 µM (hERG (KCNH2)): 4%
inhibition (INH) (Cytochrome P450 2C9): Not Active
pKi [5]: 6.45
Papp [6]: 13.6 ×10⁻⁶ cm/s
remaining at 1 h [7]: 58%
inhibition (INH) (Cytochrome P450 3A4): Not Active
Cmax [8]: 600 ng/mL
fraction unbound [9]: 0.16
Activity [10]: Non-Toxic
Activity (Mus musculus [11]): 41%
solubility [12]: 52.5 µM
Activity (HL-60): Non-Toxic
pKi [13]: 8.17
Tmax [14]: 2 h
remaining at 6 h [15]: 100%
inhibition (INH) (Cytochrome P450 1A2): Not Active
Activity [16]: Non-Toxic
half-life [17]: 6.7 h
fraction unbound [18]: 0.071
AUC(0-t) at 24 h [19]: 2700 ng·h/mL
